The source of these data is ChEMBL document CHEMBL5329221, “A covalent fragment-based strategy targeting a novel cysteine to inhibit activity of mutant EGFR kinase” (RSC Med Chem, 2023).

Experiment [1] relates to Epidermal growth factor receptor (Homo sapiens), P00533 [T790M,L858R,C797S,E865A,E866A,K867A]. Kind of experiment: Binding affinity to N-terminal His6-tagged human EGFR T790M/L858R/C797S/E865A/E866A/K867A mutant expressed in Sf9 cells at pH 7.4 assessed as covalent adduct formation incubated for 1 hrs by TOF-MS analysis.
For experiment [2], the system named is Epidermal growth factor receptor (Homo sapiens), P00533 [T790M,L858R,E865A,E866A,K867A]. Description: Binding affinity to N-terminal His6-tagged human EGFR T790M/L858R/E865A/E866A/K867A mutant expressed in Sf9 cells at pH 7.4 assessed as covalent adduct formation incubated for 1 hrs by TOF-MS analysis.
The target of experiment [3] is Epidermal growth factor receptor (Homo sapiens, UniProt P00533, C797S/L858R/T790M). Kind of experiment: Inhibition of N-terminal His6-tagged human EGFR L858R/T790M/C797S mutant expressed in Sf9 cells assessed as decrease in substrate phosphorylation using Ulight-JAK1 peptide as substrate incubated for 1.5 hrs in presence of ATP by TR-FRET based LANCE Ultra kinase assay. The procedure, abridged: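 LANCE Ultra TR-FRET assay with 0.25 nM EGFR_TM, 1 µM ATP, 50 nM ULight-JAK1 peptide, 50 mM HEPES pH 7.5, 10 mM MgCl2, 5 mM MnCl2, 1 mM DTT, 0.015% Brij35, 5% DMSO, 1.5 h at 23°C. EDTA stop, Eu-anti-pTyr PT66, 1 h. Signal is the 665/620 nm ratio, normalised to no-protein controls. IC50 from a four-parameter fit, otherwise % inhibition at the top concentration.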
On the technique in general: TR-FRET usually uses a lanthanide donor and a delayed reading to cut background.

Experiment [4] deals with Epidermal growth factor receptor (Homo sapiens) (UniProt P00533). Kind of experiment: Binding affinity to N-terminal twin Strep-tagged human wild type EGFR (694 to 1022 residues) expressed in Sf9 cells at pH 7.4 assessed as covalent adduct formation preincubated with maleimide followed by compound addition and measured after 1 hrs by TOF-MS analysis.
Experiment [5] relates to Epidermal growth factor receptor (Homo sapiens), P00533 [L858R,T790M,C797S]. Description: Inhibition of N-terminal His6-tagged human EGFR L858R/T790M/C797S mutant expressed in Sf9 cells assessed as decrease in substrate phosphorylation using Ulight-JAK1 peptide as substrate at 500 uMincubated for 1.5 hrs in presence of ATP by TR-FRET based LANCE Ultra kinase assay.
In experiment [6] the test system is Epidermal growth factor receptor (Homo sapiens), P00533 [T790M,L858R,E865A,E866A,K867A]. Description: Binding affinity to N-terminal His6-tagged human EGFR T790M/L858R/E865A/E866A/K867A mutant expressed in Sf9 cells at pH 7.4 assessed as covalent adduct formation preincubated with nazartinib followed by compound addition and measured after 1 hrs by TOF-MS analysis.

Experiment [7] has as its system Epidermal growth factor receptor (Homo sapiens), P00533 [T790M,L858R,C797S,E865A,E866A,K867A]. Kind of experiment: Binding affinity to N-terminal His6-tagged human EGFR T790M/L858R/C797S/E865A/E866A/K867A mutant expressed in Sf9 cells at pH 7.4 incubated for 1 hrs by TOF-MS analysis.

Activity calls are given as the source filed them. The calls are words filed in the database; no cut-off is given here.

In general, IC50 refers to the concentration needed to halve the response being measured. What is called inhibition is the drop in the measured response relative to a control, in per cent.

Regarding `C=CC(=O)Nc1cccc2c1ncn2C`, the outcome in experiment [1] and in experiment [2] was Active.
Consider `C=CC(=O)Nc1ccccn1`, for which the result in experiment [1], in experiment [2] and in experiment [7] was Active. Besides, the IC50 in experiment [3] is more than 500 µM. Besides, the result in experiment [4] and in experiment [6] was inactive. In experiment [5], the inhibition worked out at 52.3%.
Regarding `C=CC(=O)Nc1cccc(NC(C)=O)n1`, the result in experiment [1] and in experiment [2] was Active.
Turning to `C=CC(=O)Nc1ccc2cccnc2c1`, the result in experiment [1], in experiment [2] and in experiment [7] was Active. The outcome in experiment [4] and in experiment [6] was inactive.
Regarding `C=CC(=O)Nc1cc(N(C)C)n2nc(C)cc2n1`, the result in experiment [1] and in experiment [2] was Active.
`C=CC(=O)Nc1cc(-c2ccccc2)ccn1`: the half-maximal inhibitory concentration (IC50) in experiment [3] came out at 32 µM.
As for `C=CC(=O)Nc1cc(-c2cn(C)c3ccccc23)ccn1`, the IC50 in experiment [3] was found to be 9 µM.
Take `C=CC(=O)Nc1ccc[nH]c1=O`: the result in experiment [1] and in experiment [2] was Active.
Regarding `C=CC(=O)Nc1cccc(O)c1`, the outcome in experiment [1] and in experiment [2] was Active.
Turning to `C=CC(=O)Nc1cc2ccccn2n1`, the outcome in experiment [1], in experiment [2] and in experiment [7] was Active. Moreover, the result in experiment [4] and in experiment [6] was inactive.
`C=CC(=O)Nc1cccc(C(C)=O)c1`: the outcome in experiment [1] and in experiment [2] was Active.
For the compound `C=CC(=O)Nc1ccc2c(C)n(C)nc2c1`, the result in experiment [1] and in experiment [2] was Active.
